Measurements pooled from the literature.
Each line is one published result; the experiments were not run side by side.
Target: cGMP-dependent protein kinase 2 (PRKG2, Homo sapiens, UniProt Q13237)
One construct used (Q13237 1-762): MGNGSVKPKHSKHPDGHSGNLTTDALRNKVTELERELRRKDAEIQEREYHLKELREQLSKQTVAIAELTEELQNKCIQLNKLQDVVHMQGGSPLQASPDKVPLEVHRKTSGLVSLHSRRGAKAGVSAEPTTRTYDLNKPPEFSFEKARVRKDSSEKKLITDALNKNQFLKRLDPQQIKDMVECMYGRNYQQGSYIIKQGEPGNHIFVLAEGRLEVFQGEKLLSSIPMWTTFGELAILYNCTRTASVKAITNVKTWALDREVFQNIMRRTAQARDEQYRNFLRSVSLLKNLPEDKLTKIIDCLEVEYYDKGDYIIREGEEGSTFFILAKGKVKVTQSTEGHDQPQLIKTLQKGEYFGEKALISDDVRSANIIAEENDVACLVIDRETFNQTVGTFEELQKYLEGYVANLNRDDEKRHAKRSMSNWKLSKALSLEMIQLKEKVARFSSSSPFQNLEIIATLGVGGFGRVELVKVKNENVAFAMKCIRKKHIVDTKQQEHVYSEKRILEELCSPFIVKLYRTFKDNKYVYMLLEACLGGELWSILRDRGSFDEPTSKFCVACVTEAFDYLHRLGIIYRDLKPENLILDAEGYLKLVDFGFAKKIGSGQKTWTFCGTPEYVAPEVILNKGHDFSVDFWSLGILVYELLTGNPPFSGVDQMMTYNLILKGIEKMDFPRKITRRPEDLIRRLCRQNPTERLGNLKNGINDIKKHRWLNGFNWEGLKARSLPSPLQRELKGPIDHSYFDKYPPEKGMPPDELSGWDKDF

`Cn1cncc1C1=CN(c2ncnc3[nH]cnc23)CCS1` has an inhibition of 99.4% (enzyme activity, inhibitor, radiometric; 2 µM).
For `O=C(Nc1cccnn1)N1CCC(=Cc2cccc(Oc3ccc(C(F)(F)F)cn3)c2)CC1`, the remaining binding was 100% (cell-free assay, competition with immobilised ligand; 1 µM).
For `CCCS(=O)(=O)Nc1ccc(F)c(C(=O)c2c[nH]c3ncc(-c4ccc(Cl)cc4)cc23)c1F`, the inhibition was < 10% (enzyme activity, inhibitor; 1 µM).
With `N#CC1(c2ccccn2)CCN(Cc2cc(C(=O)N3CCCC3)c(=O)n3ccccc23)CC1` the remaining binding was 100% (cell-free assay, competition with immobilised ligand; 1 µM).
`CC(C)(O)[C@H]1CC[C@H](Nc2ccc3ncc(-c4cccc(C(F)(F)F)c4)n3n2)CC1` has a remaining activity of 93.7% (enzyme activity, inhibitor; 1 µM).
`C[C@H]1CCN(c2nccc(-c3cnn4ncccc34)n2)C1` has a remaining binding of 80% (binding; 1 µM).
With `Cc1sc(C(=O)NC2COC2)cc1-n1cc(NC(=O)Nc2c(F)cccc2Cl)cn1` the remaining activity was 100% (enzyme activity, inhibitor; 10 µM).
With `CN1CC(Oc2cnc(C#N)cc2-c2ccn3nc(NC(=O)C4CC4)cc3c2)C1` the inhibition was 1% (enzyme activity, inhibitor; 1 µM).
For `Cn1cnc(Br)c1C1=CN(c2ncnc3[nH]cnc23)CCS1`, the inhibition was 91.7% (enzyme activity, inhibitor, radiometric; 2 µM).
`Cc1ccc(NC(=O)c2ccc(CN3CCN(C)CC3)cc2)cc1Nc1nc(-c2cccnc2)cs1` has a remaining signal of 95.4% (cell-free assay; 0.5 µM).
`Cc1cc(-n2nc(Cc3cc(F)cc(C(F)(F)F)c3)nc2C)ccc1C(N)=O` gave a remaining binding of 86% (cell-free assay, competition with immobilised ligand; 1 µM).
`O=C1Nc2ccc(Cl)cc2C1=Cc1cc(Cl)c(O)c(Cl)c1` has a remaining signal of 97% (cell-free assay; 0.5 µM).
`CC(C)(C)c1nc(-c2cccc(NS(=O)(=O)c3c(F)cccc3F)c2F)c(-c2ccnc(N)n2)s1` has a remaining activity of 102% (enzyme activity, inhibitor, radiometric; 1 µM).
For `COc1cc2ncnc(Nc3ccc(Oc4ccccc4)cc3C)c2cc1OC`, the inhibition was 3% (enzyme activity, inhibitor; 1 µM).
`C[C@H](c1cccc(C#N)c1)n1cc(Cl)cc(C(N)=O)c1=N` has a remaining binding of 97% (cell-free assay, competition with immobilised ligand; 1 µM).
`COc1cc(Cl)c(C(=O)N[C@@H](CN[C@H]2CC[C@@H](N)CC2)Cc2ccc(C#N)cc2)cc1-c1ccc(CN[C@H](C)c2ccc(C)cc2)o1` gave a remaining activity of 98% (enzyme activity, inhibitor; 1 µM).
The inhibition of `CN(C)C1CCN(CC#Cc2nn(C3CCCC3)c3nc(NCc4ccccc4)ncc23)C1` (stereo not shown) is reported as 5% (enzyme activity, inhibitor, FRET; 10 µM).
The remaining binding of `CN([C@@H]1CCc2c(CC(=O)O)c3ccccc3n2C1)S(=O)(=O)c1ccc(F)cc1` is reported as 100% (cell-free assay, competition with immobilised ligand; 1 µM).
`O=C1NC(=O)c2cc(Nc3ccc(F)cc3)c(Nc3ccc(F)cc3)cc21` gave a remaining signal of 83.3% (cell-free assay; 0.5 µM).
